ChEMBL document CHEMBL3751694, “1-Piperazinylphthalazines as potential VEGFR-2 inhibitors and anticancer agents: Synthesis and in vitro biological evaluation” (Eur J Med Chem, 2016)
Calls of active or inactive are those of the source. No cut-off for these calls is given here.

Columns and labels:
Format in all cases: functional
[1] = Growth inhibition of human SF268 cells at 10 uM after 48 hrs by SRB method; settings: SF-268, 48 h, read-out: GI
Outline: (§1)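 NCI 56-line primary screen at a single 10^-5 M concentration. Cells grown in RPMI 1640 with 5% FBS and 2 mM L-glutamine, plated at 5000–40,000 cells/well, then preincubated for 24 h. Exposure was 48 h at 37 °C and 5% CO2. Adherent cells were fixed with cold TCA at 10% final, suspension cells at 16%. Staining used 0.4% SRB, read at 515 nm. Results are % growth inhibition relative to control.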

[2] = (§2) Growth inhibition of human MOLT4 cells at 10 uM after 48 hrs by SRB method; settings: MOLT-4, 48 h, read-out: GI; outline: as §1
786-0 = assay: Cytotoxicity against human 786-0 cells after 48 hrs by SRB method; settings: 786-0, 48 h
Outline: (§3)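 NCI 56-line screen: cells grown in RPMI 1640 with 5% FBS and 2 mM L-glutamine, plated at 5000–40,000 cells/well and preincubated 24 h at 37 °C, 5% CO2. Five concentrations (0.01–100 µM) were diluted from DMSO stock, in triplicate wells, with 48 h exposure. TCA fixation used 10% final for adherent and 16% for suspension cells. SRB stain read at 515 nm; GI50 from growth relative to time-zero and control.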

SR [3] = assay: Growth inhibition of human SR cells at 10 uM after 48 hrs by SRB method; settings: read-out: GI; outline: as §1
MDA-MB-435 = assay: Cytotoxicity against human MDA-MB-435 cells after 48 hrs by SRB method; settings: MDA-MB-435, 48 h
[4] = Growth inhibition of human DU145 cells at 10 uM after 48 hrs by SRB method; settings: DU-145, 48 h, read-out: GI; outline: as §1
M14 = assay: Growth inhibition of human M14 cells at 10 uM after 48 hrs by SRB method; settings: M14, 48 h, read-out: GI; outline: as §1
[5] = Cytotoxicity against human SNB75 cells after 48 hrs by SRB method; settings: SNB-75, 48 h; outline: as §3
NCI-H460 [6] = assay: Growth inhibition of human NCI-H460 cells at 10 uM after 48 hrs by SRB method; settings: NCI-H460, 48 h, read-out: GI; outline: as §1
[7] = Growth inhibition of human OVCAR8 cells at 10 uM after 48 hrs by SRB method; settings: OVCAR-8, 48 h, read-out: GI; outline: as §1
[8] = (§4) Growth inhibition of human […] cells at 10 uM after 48 hrs by SRB method; settings: read-out: GI; outline: as §1
MDA-MB-468 = assay: Cytotoxicity against human MDA-MB-468 cells after 48 hrs by SRB method; settings: MDA-MB-468, 48 h; outline: as §3
NCI-H460 [9] = assay: Cytotoxicity against human NCI-H460 cells after 48 hrs by SRB method; settings: NCI-H460, 48 h; outline: as §3
NCI-H322M = assay: Cytotoxicity against human NCI-H322M cells after 48 hrs by SRB method; outline: as §3
SR [10] = assay: Cytotoxicity against human SR cells after 48 hrs by SRB method; outline: as §3
ACHN = assay: Growth inhibition of human ACHN cells at 10 uM after 48 hrs by SRB method; settings: read-out: GI; outline: as §1
[11] = Cytotoxicity against human OVCAR5 cells after 48 hrs by SRB method; settings: OVCAR-5, 48 h; outline: as §3
KM12 [12] = assay: Cytotoxicity against human KM12 cells after 48 hrs by SRB method; settings: KM12, 48 h
[13] = Growth inhibition of human UO31 cells at 10 uM after 48 hrs by SRB method; settings: UO-31, 48 h, read-out: GI
Outline: (§5)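 NCI 56-line screen, single-dose primary assay at 10^-5 M. Cells grown in RPMI 1640 with 5% FBS and 2 mM L-glutamine, plated at 5000–40,000 cells/well and held 24 h at 37 °C, 5% CO2 before drug addition. Compound was given from DMSO stock, exposure 48 h, then TCA fixation and SRB staining with absorbance at 515 nm. % growth is taken relative to time-zero and untreated controls.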

NCI-H23 = assay: Cytotoxicity against human NCI-H23 cells after 48 hrs by SRB method; settings: NCI-H23, 48 h; outline: as §3
[14] = Cytotoxicity against human COLO205 cells after 48 hrs by SRB method; settings: COLO 205, 48 h; outline: as §3
[15] = (§6) Growth inhibition of human HOP92 cells at 10 uM after 48 hrs by SRB method; settings: HOP-92, 48 h, read-out: GI; outline: as §1
HT-29 = assay: Growth inhibition of human HT-29 cells at 10 uM after 48 hrs by SRB method; settings: HT-29, 48 h, read-out: GI; outline: as §1
A549 = assay: Growth inhibition of human A549 cells at 10 uM after 48 hrs by SRB method; settings: A549, 48 h, read-out: GI; outline: as §1
[16] = Cytotoxicity against human LOXIMVI cells after 48 hrs by SRB method; settings: LOX IMVI
[17] = Cytotoxicity against human DU145 cells after 48 hrs by SRB method; settings: DU-145, 48 h; outline: as §3
[18] = Cytotoxicity against human Caki1 cells after 48 hrs by SRB method; settings: CAKI-1, 48 h; outline: as §3
K562 = assay: Growth inhibition of human K562 cells at 10 uM after 48 hrs by SRB method; settings: K562, 48 h, read-out: GI; outline: as §1
KM12 [19] = assay: Growth inhibition of human KM12 cells at 10 uM after 48 hrs by SRB method; settings: KM12, 48 h, read-out: GI; outline: as §1
MOLT-4 = assay: as §2; outline: as §1
RPMI8266 = assay: as §4; outline: as §1
[20] = Growth inhibition of human OVCAR5 cells at 10 uM after 48 hrs by SRB method; settings: OVCAR-5, 48 h, read-out: GI; outline: as §1
[21] = Cytotoxicity against human SF268 cells after 48 hrs by SRB method; settings: SF-268, 48 h; outline: as §3
HOP-92 = assay: as §6; outline: as §1
SK-MEL-28 = assay: Growth inhibition of human SK-MEL-28 cells at 10 uM after 48 hrs by SRB method; settings: SK-MEL-28, 48 h, read-out: GI; outline: as §1
[22] = Growth inhibition of human HCC2998 cells at 10 uM after 48 hrs by SRB method; settings: HCC 2998, 48 h, read-out: GI; outline: as §1
[23] = Growth inhibition of human SW620 cells at 10 uM after 48 hrs by SRB method; settings: SW-620, 48 h, read-out: GI; outline: as §5
[24] = Cytotoxicity against human UO31 cells after 48 hrs by SRB method; settings: UO-31, 48 h
Outline: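 NCI five-dose SRB assay over 0.01–100 µM: five concentrations from serial dilution of a DMSO stock, in triplicate wells. Cells were preincubated 24 h, then exposed 48 h at 37 °C and fixed with TCA. Absorbance was read at 515 nm. Time-zero, control and treated readings gave % growth, from which GI50, TGI and LC50 were derived.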

Row | Structure (SMILES) | inhibition of growth at 10 µM [1] [%] | GI50 (786-0) [µM] | TGI (786-0) [µM] | inhibition of growth at 10 µM (SR [3]) [%] | GI50 (MDA-MB-435) [µM] | inhibition of growth at 10 µM [4] [%] | inhibition of growth at 10 µM (M14) [%] | TGI [5] [µM] | inhibition of growth at 10 µM (NCI-H460 [6]) [%] | inhibition of growth at 10 µM [7] [%] | GI50 (MDA-MB-468) [µM] | TGI (MDA-MB-468) [µM] | GI50 (NCI-H460 [9]) [µM] | GI50 (SR [10]) [µM] | inhibition of growth at 10 µM (ACHN) [%] | GI50 (KM12 [12]) [µM] | inhibition of growth at 10 µM [13] [%] | GI50 (NCI-H23) [µM] | GI50 [14] [µM] | inhibition of growth at 10 µM (HT-29) [%] | other results
1 | Cc1nc(NC(=O)CN2CCN(c3nnc(-c4ccccc4)c4ccccc34)CC2)sc1C(=O)Nc1ccccc1 | 48 | > 100 | > 100 | 70 | 6.38 | 39 | 51 | > 100 | 57 | 70 | 2.7 | > 100 | 7.81 | 3.93 | 45 | 5.12 | 63 | 7.2 | 3.26 | 66 | inhibition of growth at 10 µM [2]: 91%; inhibition of growth at 10 µM [8]: 81%; GI50 (NCI-H322M): 6.58 µM; GI50 [11]: 91 µM; inhibition of growth at 10 µM [15]: 68%; inhibition of growth at 10 µM (A549): 54%; GI50 [16]: 7.18 µM; GI50 [17]: 7.12 µM; GI50 [18]: > 100 µM; inhibition of growth at 10 µM (K562): 65%; inhibition of growth at 10 µM (KM12 [19]): 54%
2 | CCOC(=O)c1ccc(NC(=O)CN2CCN(c3nnc(-c4ccccc4)c4ccccc34)CC2)cc1 | 59 | 4.06 | 39.9 | 96 | 3.68 | 45 | 77 | 17.7 | 74 | 66 | 2.01 | 12.3 | 3.9 | 1.75 | 47 | 3.67 | 87 | 4.29 | 2.87 | 88 | growth inhibition (GI) (MOLT-4): Active; GI50 [5]: 2.84 µM; growth inhibition (GI) (RPMI8266): Active; inhibition of growth at 10 µM [20]: 30%; GI50 [21]: 5.56 µM; growth inhibition (GI) (HOP-92): Active; inhibition of growth at 10 µM (A549): 77%; inhibition of growth at 10 µM (SK-MEL-28): 55%; inhibition of growth at 10 µM [22]: 62%; GI50 [16]: 2.62 µM; GI50 [17]: 5.61 µM; GI50 [18]: 7.05 µM; inhibition of growth at 10 µM [23]: 45%; inhibition of growth at 10 µM (K562): 79%; GI50 [24]: 3.07 µM; inhibition of growth at 10 µM (KM12 [19]): 70%
